From ChEMBL document CHEMBL1150956, “Antitubercular natural products: berberine from the roots of commercial Hydrastis canadensis powder. Isolation of inactive 8-oxotetrahydrothalifendine, canadine, beta-hydrastine, and two new quinic acid esters, hycandinic acid esters-1 and -2” (1998) come the findings set out here.

For orientation: MIC means the lowest concentration that inhibits growth of the organism.

This test deals with Mycobacterium tuberculosis. The test is described as follows: Antimicrobial activity against recombinant Mycobacterium bovis BCG expressing pMV361 lux after 5 days by luciferase assay. The format is functional. The conditions noted are these: variant bovis BCG, 120 h. In short, it runs like this: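 rBCG (pMV361 lux) in Middlebrook 7H9 broth at about 5e5 cfu/mL final inoculum. Compounds were tested at 0.1–50 µg/mL and at higher levels, with no-drug 1% DMSO growth controls. Tubes were incubated at 36 °C in ambient air. A 100 µL aliquot received 100 µL of 1 mM luciferin, and RLU were read at day 0 (within 30 min) and day 5. Inhibition was scored as a drop in luminescence.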

For `COc1c(O)ccc2c1C(=O)N1CCc3cc4c(cc3C1C2)OCO4` (stereo not given), the MIC is more than 50 µg/mL.
To `COc1c(OC(C)=O)ccc2c1C(=O)N1CCc3cc4c(cc3C1C2)OCO4` (stereo not given) belongs more than 50 µg/mL.
The figure for `COc1ccc2c(c1OC)C(=O)N1CCc3cc4c(cc3C1C2)OCO4` (stereo not given) is more than 50 µg/mL.
As for `COc1ccc2cc3[n+](cc2c1OC)CCc1cc2c(cc1-3)OCO2.[Cl-]` [BERBERINE CHLORIDE], the MIC turned out to be 200 µg/mL.
Regarding `COc1ccc2c(c1OC)CN1CCc3cc4c(cc3[C@@H]1C2)OCO4` [CANADINE], the MIC is more than 50 µg/mL.
